Experimental data published in ChEMBL document CHEMBL4813947, “New dual ATP-competitive inhibitors of bacterial DNA gyrase and topoisomerase IV active against ESKAPE pathogens” (Eur J Med Chem, 2021).
In brackets after ≈: the same amount, converted by molar mass.

Key:
Escherichia coli [1] = test: Antibacterial activity against Escherichia coli MG1655 in presence of efflux pump inhibitor PAbetaN assessed as inhibition of bacterial growth by CLSI protocol based broth microdilution assay; type: functional
[2] = Inhibition of Staphylococcus aureus topoisomerase assessed as reduction in relaxation of supercoiled pNO1 DNA measured after 30 mins by fluorescence assay
How it was run: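 Enzyme run per an earlier-reported procedure; IC50 fitted from seven inhibitor concentrations, mean of three independent measurements.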

[3] = Ratio of genotoxicity in CHO-K1 cells by invitro micronucleus test to MIC for Enterococcus faecalis ATCC 29212; type: toxicity, cell-based; settings: hamster
Enterococcus faecalis = test: Antibacterial activity against Enterococcus faecalis ATCC 29212 assessed as inhibition of bacterial growth by CLSI protocol based broth microdilution assay; type: functional
Staphylococcus aureus [4] = test: Antibacterial activity against methicillin-resistant wild type Staphylococcus aureus ATCC 43300 assessed as inhibition of bacterial growth by CLSI protocol based broth microdilution assay; type: functional
How it was run: (§1)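 Minimum inhibitory concentration by standard serial broth microdilution following CLSI guidelines. Medium was MHBII broth (22 g/L powder: beef extract, casein acid hydrolysate, starch), with MHBII agar (14 g agar per L broth). Where noted, assayed without and with efflux pump substrate phenylalanine-arginine β-naphthylamide (PAβN).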

Staphylococcus aureus [5] = test: Antibacterial activity against vancomycin-resistant Staphylococcus aureus ATCC 700699 harboring GyrB […] mutant assessed as inhibition of bacterial growth by CLSI protocol based broth microdilution assay; type: functional; how it was run: as §1
Acinetobacter baumannii [6] = test: Antibacterial activity against clinical isolate ciprofloxacin resistance Acinetobacter baumannii ATCC BAA-1605 assessed as inhibition of bacterial growth by CLSI protocol based broth microdilution assay; type: functional; how it was run: as §1
Staphylococcus aureus [7] = test: Ratio of MIC for methicillin-resistant Staphylococcus aureus ATCC 43300 harboring GyrB T173A mutant to MIC for methicillin-resistant wild type Staphylococcus aureus ATCC 43300; type: functional
Escherichia coli [8] = test: Antibacterial activity against Escherichia coli ATCC 25922 assessed as inhibition of bacterial growth by CLSI protocol based broth microdilution assay; type: functional
Escherichia coli [9] = test: Ratio of MIC for Escherichia coli MG1655 harboring GyrB R136C mutant in presence of efflux pump inhibitor PAbetaN to MIC for wild type Escherichia coli MG1655 in presence of efflux pump inhibitor PAbetaN; type: functional
Escherichia coli [10] = test: Antibacterial activity against clinical isolate ciprofloxacin resistance Escherichia coli 31995 assessed as inhibition of bacterial growth by CLSI protocol based broth microdilution assay; type: functional; how it was run: as §1
[11] = system: human topoisomerase 2alpha; test: Selectivity ratio of IC50 for inhibition of human topoisomerase 2alpha to IC50 for inhibition of Escherichia coli DNA gyrase; type: toxicity; settings: read-out: Ratio IC50
Staphylococcus aureus [12] = test: Ratio of MIC for vancomycin-resistant Staphylococcus aureus ATCC 700699 harboring GyrB R144I mutant to MIC for vancomycin-resistant wild type Staphylococcus aureus ATCC 700699; type: functional
[13] = Ratio of genotoxicity in CHO-K1 cells in presence of rat liver S9 fraction by invitro micronucleus test to MIC for vancomycin-resistant Staphylococcus aureus ATCC 700699; type: toxicity, cell-based; settings: CHO-K1 cells with rat liver S9 fraction
Acinetobacter baumannii [14] = test: Antibacterial activity against Acinetobacter baumannii ATCC 17978 assessed as inhibition of bacterial growth by CLSI protocol based broth microdilution assay; type: functional
DNA gyrase [15] = target: DNA gyrase (Escherichia coli, UniProt P0AES4+P0AES6); test: Inhibition of Escherichia coli DNA gyrase assessed as reduction in supercoiling of relaxed pNO1 DNA measured after 30 mins by fluorescence assay
Staphylococcus aureus [16] = test: Antibacterial activity against methicillin-resistant Staphylococcus aureus ATCC 43300 harboring GyrB R144I mutant assessed as inhibition of bacterial growth by CLSI protocol based broth microdilution assay; type: functional; how it was run: as §1
Pseudomonas aeruginosa [17] = test: Antibacterial activity against Pseudomonas aeruginosa ATCC 27853 assessed as inhibition of bacterial growth by CLSI protocol based broth microdilution assay; type: functional
[18] = Ratio of genotoxicity in CHO-K1 cells in presence of rat liver S9 fraction by invitro micronucleus test to MIC for methicillin-resistant wild type Staphylococcus aureus ATCC 43300; type: toxicity, cell-based; settings: CHO-K1 cells with rat liver S9 fraction
MCF7 = test: Cytotoxicity against human MCF-7 cells upto 100 uM by lactate dehydrogenase assay; type: cell-based
How it was run: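 HepG2 or MCF-7 cells grown in EMEM with 2 mM L-glutamine, penicillin/streptomycin, 10% FBS at 37 °C, 5% CO2; LDH release kit per manufacturer, test concentrations up to 100 µM.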

DNA gyrase [19] = target: DNA gyrase (Staphylococcus aureus, UniProt P0A0K8+P20831); test: Inhibition of Staphylococcus aureus DNA gyrase assessed reduction in supercoiling of relaxed pNO1 DNA measured after 30 mins by fluorescence assay
[20] = target: DNA topoisomerase 2-alpha (Homo sapiens, UniProt P11388); test: Inhibition of human topoisomerase 2alpha assessed as reduction in relaxation of supercoiled DNA fluorescence-based microplate reader assay
How it was run: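 Human topoisomerase IIα, 1.5 U with 0.75 µg supercoiled pNO1 plasmid, 1 mM ATP, pH 7.5 Tris/MgCl2/NaCl/DTT buffer, 37 °C 30 min. Stopped with TF buffer pH 5.0, then triplex capture on immobilized biotinylated oligonucleotide 30 min at room temperature. Dye fluorescence read (ex 485/em 537 nm). IC50 from seven concentrations, mean of three runs; etoposide control.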

Staphylococcus aureus [21] = test: Antibacterial activity against methicillin-resistant Staphylococcus aureus ATCC 43300 harboring GyrB T173A mutant assessed as inhibition of bacterial growth by CLSI protocol based broth microdilution assay; type: functional; how it was run: as §1
Klebsiella pneumoniae = test: Antibacterial activity against Klebsiella pneumoniae ATCC 10031 assessed as inhibition of bacterial growth by CLSI protocol based broth microdilution assay; type: functional
Pseudomonas aeruginosa [22] = test: Antibacterial activity against Pseudomonas aeruginosa 19488 assessed as inhibition of bacterial growth by CLSI protocol based broth microdilution assay; type: functional
[23] = Genotoxicity in CHO-K1 cells upto 16 uM by invitro micronucleus test; type: cell-based, Cricetulus griseus; settings: chinese hamster
[24] = Ratio of genotoxicity in CHO-K1 cells in presence of rat liver S9 fraction by invitro micronucleus test to MIC for Enterococcus faecalis ATCC 29212; type: toxicity, cell-based; settings: CHO-K1 cells with rat liver S9 fraction
Escherichia coli [25] = test: Antibacterial activity against wild type Escherichia coli MG1655 assessed as inhibition of bacterial growth by CLSI protocol based broth microdilution assay; type: functional; how it was run: as §1
Escherichia coli [26] = test: Antibacterial activity against Escherichia coli 20204 assessed as inhibition of bacterial growth by CLSI protocol based broth microdilution assay; type: functional
[27] = Drug metabolism in rat liver S9 fraction assessed as hydroxylated benzothiazole ring metabolite; type: ADME, subcellular
[28] = system: human topoisomerase 2alpha; test: Selectivity ratio of IC50 for inhibition of human topoisomerase 2alpha to IC50 for inhibition of Staphylococcus aureus topoisomerase IV; type: toxicity; settings: read-out: Ratio IC50
Escherichia coli [29] = test: Antibacterial activity against clinical isolate ciprofloxacin resistance Escherichia coli 31859 assessed as inhibition of bacterial growth by CLSI protocol based broth microdilution assay; type: functional; how it was run: as §1
[30] = Drug metabolism in rat liver S9 fraction assessed as hydroxylated methyl-pyrrole moiety metabolite; type: ADME, subcellular
[31] = Ratio of genotoxicity in CHO-K1 cells by invitro micronucleus test to MIC for vancomycin-resistant Staphylococcus aureus ATCC 700699; type: toxicity, cell-based; settings: hamster

## Cc1[nH]c(C(=O)Nc2nc3c(OCc4ccsc4)cc(C(=O)O)cc3s2)c(Cl)c1Cl
Escherichia coli [1]
  MIC: 0.125 µg/mL
[2]
  IC50: 84 nM
[3]
  selectivity ratio: 495
Enterococcus faecalis
  MIC: 0.0156 µg/mL (≈ 0.0323 µM)
Staphylococcus aureus [4]
  MIC: 0.0625 µg/mL (≈ 0.13 µM)
Staphylococcus aureus [5]
  MIC: 0.0625 µg/mL (≈ 0.13 µM)
Acinetobacter baumannii [6]
  MIC: 0.5 µg/mL (≈ 1.04 µM)
Staphylococcus aureus [7]
  Ratio: 2
Escherichia coli [8]
  MIC: 4 µg/mL (≈ 8.29 µM)
Escherichia coli [9]
  Ratio: 8
Escherichia coli [10]
  MIC: 2 µg/mL (≈ 4.15 µM)
[11]
  selectivity ratio: 450
Staphylococcus aureus [12]
  Ratio: 2
[13]
  selectivity ratio: 957
Acinetobacter baumannii [14]
  MIC: 1 µg/mL (≈ 2.07 µM)
DNA gyrase [15]
  IC50: < 10 nM
Staphylococcus aureus [16]
  MIC: 0.25 µg/mL (≈ 0.518 µM)
Pseudomonas aeruginosa [17]
  MIC: 2 µg/mL (≈ 4.15 µM)
[18]
  selectivity ratio: 478
MCF7
  Activity: Non-Toxic
DNA gyrase [19]
  IC50: < 10 nM
[20]
  INH: 45 µM
Staphylococcus aureus [21]
  MIC: 0.125 µg/mL (≈ 0.259 µM)
Klebsiella pneumoniae
  MIC: 2 µg/mL (≈ 4.15 µM)
Pseudomonas aeruginosa [22]
  MIC: 16 µg/mL (≈ 33.2 µM)
[23]
  Activity: Non-Toxic
[24]
  selectivity ratio: 1920
Escherichia coli [25]
  MIC: > 64 µg/mL
Escherichia coli [26]
  MIC: 1 µg/mL (≈ 2.07 µM)
[27]
  Drug metabolism: Metabolite_Detected
[28]
  selectivity ratio: 54
Escherichia coli [29]
  MIC: 2 µg/mL (≈ 4.15 µM)
[30]
  Drug metabolism: Metabolite_Detected
[31]
  selectivity ratio: 247
